The values that follow come from ChEMBL document CHEMBL4130398, “Cyperaceae Species Are Potential Sources of Natural Mammalian Arginase Inhibitors with Positive Effects on Vascular Function” (J Nat Prod, 2017).

The species entered for one experiment is Bos taurus. In words: Inhibition of bovine liver arginase assessed as reduction in urea production at 100 uM using L-arginine as substrate after 60 mins in presence of MnCl2 by alpha-isonitrosopropiophenone reagent based spectrophotometric analysis relative to control. The procedure, abridged: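 Purified bovine liver arginase I (0.025 U/μL in Tris-HCl 50 mM pH 7.5 with 0.1% BSA) with 10 mM MnCl2 cofactor, inhibitor from DMSO stock diluted in water, and L-arginine (0.05 M, pH 9.7). Incubated 60 min at 37 °C. Acid quench, then α-isonitrosopropiophenone at 100 °C for 45 min, A550. Activity relative to solvent control; three experiments in duplicate, mean ± SEM.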

Experiment [1] can be described thus: Inhibition of bovine liver arginase assessed as reduction in urea production using L-arginine as substrate after 60 mins in presence of MnCl2 by alpha-isonitrosopropiophenone reagent based spectrophotometric analysis. The arrangement: species or system Bos taurus. The procedure, abridged:
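Purified bovine liver arginase I with MnCl2 (10 mM) in Tris-HCl pH 7.5/BSA buffer, L-arginine substrate (0.05 M, pH 9.7). Inhibitors from 70 mM DMSO stocks, final 0.1–1000 μM in the well. 60 min at 37 °C, then urea read with α-isonitrosopropiophenone at 550 nm. IC50 taken from semilog plots of inhibition relative to solvent control; three experiments in triplicate, mean ± SEM.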

Structures are written as SMILES. pIC50: −log10 of the molar value.

Broadly, the inhibition is the relative decrease from the control value, in per cent. Broadly, the pIC50 is −log10 of the IC50, conventionally taken in molar units.

For the compound `Oc1cc(O)cc([C@@H]2c3c(/C=C/c4ccc(O)c(O)c4)cc(O)cc3O[C@H]2c2ccc(O)c(O)c2)c1`, the inhibition in the experiment listed under Bos taurus was in the range of 80 to 90%. Moreover, the pIC50 in experiment [1] is 4.65.

For the compound `Oc1cc(O)cc([C@@H]2[C@@H](c3ccc(O)c(O)c3)c3cc(O)c(O)cc3[C@@H]3c4c(O)cc(O)cc4[C@@H]4c5c(cc(O)cc5[C@H]32)O[C@H]4c2ccc(O)c(O)c2)c1`, in the experiment listed under Bos taurus, the inhibition is 80 to 90%. The pIC50 in experiment [1] is 4.91.

Regarding `N=C(NO)NCC[C@H](N)C(=O)O` [NOR-NOHA], the negative logarithm of the IC50 (pIC50) in experiment [1] is 5.77.

In the case of `Oc1ccc([C@H]2c3c(O)cc(O)cc3[C@H]3c4c(cc(O)cc4[C@@H]2O)O[C@H]3c2ccc(O)cc2)cc1`, the inhibition in the experiment listed under Bos taurus was 80 to 90%. For the same compound, the pIC50 in experiment [1] is 3.74.

Take `Oc1ccc([C@H]2Oc3cc(O)cc([C@@H]4[C@H](c5cc(O)cc(O)c5)[C@@H](c5ccc(O)cc5)O[C@@H]4c4ccc(O)cc4)c3[C@@H]2c2cc(O)cc3c2[C@@H](c2cc(O)cc(O)c2)[C@H](c2ccc(O)c(O)c2)O3)cc1`: in the experiment filed under Bos taurus, the inhibition was in the range of 80 to 90%. Besides, the pIC50 in experiment [1] was 4.60.

In the case of `Oc1cc(O)cc(/C=C/c2ccc(O)c(O)c2)c1` [PICEATANNOL], in the experiment filed under Bos taurus, the inhibition lay in the range of 80 to 90%. Also, the pIC50 in experiment [1] was 4.90.

As for `OC[C@H]1O[C@@H](Oc2cc(/C=C/c3ccc(O)cc3)cc(O[C@@H]3O[C@H](CO)[C@@H](O)[C@H](O)[C@H]3O)c2)[C@H](O)[C@@H](O)[C@@H]1O`, the inhibition in the experiment filed under Bos taurus is 80 to 90%.

For the compound `Oc1ccc(/C=C/c2cc(O)cc3c2[C@H](c2cc(O)cc(O)c2)[C@@H](c2ccc(O)cc2)O3)cc1`, the inhibition in the experiment listed under Bos taurus lay within 80 to 90%. Further, in experiment [1], the pIC50 was 4.56.

In the case of `Oc1ccc([C@H]2Oc3cc(O)cc([C@@H]4[C@H](c5cc(O)cc(O)c5)[C@@H](c5ccc(O)cc5)O[C@@H]4c4ccc(O)cc4)c3[C@@H]2c2cc(O)cc3c2[C@@H](c2cc(O)cc(O)c2)[C@H](c2ccc(O)cc2)O3)cc1`, the inhibition in the experiment listed under Bos taurus was in the range of 80 to 90%.
